An excerpt weighted towards active compounds, which were near 4% of everything screened.
OX1R antag-1 – blocks the human orexin 1 receptor; O43613; OX1R-expressing cells, FRET antagonist read-out; inhibition, % at 6.6 µM; actives 1.8% (n = 330,000); AID 485270; in the data active = inhibition mostly above about 38%, no sharp cut-off; inactive = mostly below about 40%;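 note: 0% = agonist challenge alone and 100% = reference antagonist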
OX1R antag-2 – antagonists of human orexin 1 receptor. CHO/OX1R cells, Fluo-8 calcium fluorescence, orexin A. inhibition, % at 5 µM. actives 0.43% (n = 330,000). AID 434989;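 active = inhibition above its plate's threshold, mean inhibition of all tested compounds on the plate plus 3 SD, cut at about 37% in these data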;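 note: 0% = orexin A challenge wells and 100% = SB-334867-A antagonist wells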
NTR1 agonist – agonists of human neurotensin receptor NTR1; P30989; actives 0.17% (n = 330,000); NTR1-U2OS beta-arrestin-GFP spot imaging, agonist mode; activation, % at 20 µM;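 active = activation at or above 40% of the spot to cytoplasm intensity ratio, with at least 20 cells analyzed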;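 note: 0% = DMSO without peptide and 100% = 100 nM NTR1 peptide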
Target sequence (P30989 whole entry, looked up): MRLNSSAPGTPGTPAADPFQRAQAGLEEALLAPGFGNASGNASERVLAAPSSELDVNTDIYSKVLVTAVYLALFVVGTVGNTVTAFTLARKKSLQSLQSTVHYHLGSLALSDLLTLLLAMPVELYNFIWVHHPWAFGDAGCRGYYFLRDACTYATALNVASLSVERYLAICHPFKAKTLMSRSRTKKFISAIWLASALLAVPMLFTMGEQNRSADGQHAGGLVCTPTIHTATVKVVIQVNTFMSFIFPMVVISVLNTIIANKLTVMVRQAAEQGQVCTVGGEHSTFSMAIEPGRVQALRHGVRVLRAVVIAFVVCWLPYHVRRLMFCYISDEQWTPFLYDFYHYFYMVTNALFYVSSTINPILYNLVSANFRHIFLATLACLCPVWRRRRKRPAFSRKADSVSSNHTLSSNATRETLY
CHO parental Ca – counter-screen for OX1R antagonists: effect in parental CHO cells. parental CHO-K1, ATP-induced calcium, Fluo-8 fluorescence. actives 0.63% (n = 330,000). inhibition, % at 5.6 µM;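 active = inhibition above that plate's mean sample inhibition plus 3 SD, cut at about 26% in these data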;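 note: 0% = ATP-challenged DMSO wells and 100% = DMSO wells without ATP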
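Material – parental CHO cells · Reagent – ATP stimulus · Compound – single nominal dose of 5.6 µM per compound · Detection – Fluo-8 fluorescence · Read-out basis – percent inhibition of calcium signal · Controls – ATP-challenged DMSO wells low, unchallenged DMSO wells high · Repeats – no replicates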
TAAR1 agonist – human TAAR1 agonism; activation, % at 3 µM; CHO RD-HGA16 TAAR1, Fluo-8 calcium fluorescence; vehicle wells 0%, saturating PEA agonist 100%; actives 0.99% (n = 360,000);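 active = activation above the mean activation of all test compounds in the run plus 3 SD, cut at about 38% in these data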
Target sequence (Q96RJ0 whole entry, looked up): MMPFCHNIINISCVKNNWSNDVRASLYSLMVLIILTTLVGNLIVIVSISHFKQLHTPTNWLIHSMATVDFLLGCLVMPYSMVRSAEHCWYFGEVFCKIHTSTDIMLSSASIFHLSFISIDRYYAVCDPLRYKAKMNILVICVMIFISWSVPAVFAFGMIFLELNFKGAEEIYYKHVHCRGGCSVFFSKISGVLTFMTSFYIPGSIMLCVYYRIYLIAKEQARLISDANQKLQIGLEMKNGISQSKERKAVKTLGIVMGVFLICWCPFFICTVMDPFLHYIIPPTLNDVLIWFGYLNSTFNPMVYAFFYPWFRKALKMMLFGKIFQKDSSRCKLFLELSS
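Benchmarks: low control DMSO, high control PEA (EC100); System: CHO RD-HGA16 cells carrying human TAAR1 plus Gα16; Detection: Fluo-8 fluorescence, 5 s baseline then 140 s kinetic read; Schedule: 17-24 h plating, Fluo-8 75 min 37 °C, 30 min RT; Read-out basis: % activation from peak over basal fluorescence ratio, DMSO-to-PEA scaled.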
TAAR1 antag – antagonists of human TAAR1; CHO RD-HGA16 TAAR1, Fluo-8 calcium fluorescence, antagonist; actives 1.5% (n = 360,000); AID 624466; Q96RJ0; inhibition, % at 3 µM;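 active = inhibition above a per-plate cutoff, the mean inhibition of test compounds on that plate plus 3 SD, cut at about 49% in these data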;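 note: 0% = DMSO plus EC80 beta-PEA response and 100% = DMSO alone without agonist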
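Material: CHO RD-HGA16 cells bearing hTAAR1; compound dosing: one-point dosing, 3 µM nominal final; schedule: dye loading 75 min at 37 °C, then 30 min room temperature; measured by: calcium fluorescence with Fluo-8; control set: vehicle and agonist controls; replication: n of 1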
OX1R HTRF conf – OX1R (human) antagonism, HTRF confirmed | shares compounds with OX1R antag-1 | OX1R-expressing cells, HTRF antagonist assay | inhibition, % at 6.6 µM | actives 49% (n = 1,800) | AID 492964; in the data active = inhibition above about 55%;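 note: CHO cells expressing OX1R stimulated with orexin A at about EC80; 0% = agonist challenge alone and 100% = reference antagonist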
CHO-K1 HTRF cnt – signal in parental CHO-K1 cells, OX1R antagonist counter-screen | HTRF counterscreen | shares compounds with OX1R antag-1 | inhibition, % at 6.6 µM | actives 48% (n = 1,800); in the data active = inhibition above about 17%;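 note: 0% = agonist challenge with vehicle and 100% = vehicle alone without agonist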
The depositor's hits bear a star; . = not tested or not shown.

SMILES | OX1R antag-1 | OX1R antag-2 | NTR1 agonist | CHO parental Ca | TAAR1 agonist | TAAR1 antag | OX1R HTRF conf | CHO-K1 HTRF cnt
O=C(NNc1ccccc1[N+](=O)[O-])Nc1ccccc1 | 12.9 | -19.7 | -0.7 | -3.9 | . | . | . | .
COc1cccc(/C=C2\Oc3ccc(O)cc3C2=O)c1O | 94.5* | 25.1 | 1.8 | -7.1 | 3.2 | -27.1 | 93.1* | 15.7
CC1CCN(CCNC(=O)CN(C)S(=O)(=O)c2cccc3nsnc23)CC1 | 149.0* | -8.2 | -3.0 | 13.5 | -0.3 | -16.1 | 21.8 | 29.5*
COCCN1CCN(Cc2cn[nH]c2-c2cc3ccccc3o2)CC1 | 7.8 | -13.3 | -0.6 | -5.8 | 1.1 | -5.2 | . | .
C=CCn1c(SCC(=O)Nc2ccc3c(c2)OCO3)nnc1-c1ccccc1 | 47.3 | -21.7 | -0.6 | -14.2 | 1.0 | -3.2 | . | .
O=c1cc(/C=C/c2c(F)cccc2Cl)[nH]c2ccccc12 | 90.1* | 23.1 | . | -8.5 | 0.7 | -12.3 | 90.0* | 2.3
Cc1cccc(C(=O)OC(C)C(=O)Nc2ccc(S(=O)(=O)Nc3ncccn3)cc2)c1C (stereo not drawn) | 11.6 | -1.6 | 0.0 | -6.4 | 9.7 | -13.1 | . | .
Cc1ccc(OCC(=O)N/N=C\c2ccc(C)o2)c([N+](=O)[O-])c1 | . | . | . | . | 1.5 | -2.0 | . | .
O=C(Nc1ccc2nc3ccccc3nc2c1)c1ccccc1 | 86.2* | 27.1 | . | -9.6 | 10.5 | 22.0 | 92.7* | 9.8
COC(=O)C1=C(C)N(Cc2ccccc2C(F)(F)F)C(=NCc2ccc3c(c2)OCO3)NC1c1ccc(C(F)(F)F)cc1 (stereo not drawn) | . | . | . | . | 5.5 | 15.6 | . | .
COC(=O)c1ccccc1-c1ccc(/C=N/NC(N)=O)o1 | 6.8 | -1.0 | 0.8 | -15.7 | 0.4 | -12.8 | . | .
O=C1COc2ccc(S(=O)(=O)CCC(=O)N3CCN(c4ccccc4)CC3)cc2N1 | 7.7 | -17.8 | 0.1 | -14.6 | 1.4 | -14.0 | . | .
CCOn1c(=O)c(-c2ccc(OC)cc2)[n+]([O-])c2ccccc21 | 120.6* | -15.2 | 2.9 | -19.0 | 2.1 | -1.8 | 35.1 | 38.1*
COc1ccccc1C(CNC(=O)C(CCSC)NC(=O)c1ccccc1Cl)N1CCCC1 (stereo not drawn) | . | . | . | . | 0.9 | -11.8 | . | .
O=C1c2ccccc2S(=O)(=O)c2cc(C(=O)N3CCCC3)ccc21 | 103.7* | -21.9 | -4.1 | -15.0 | 3.0 | -17.3 | 43.6 | 69.0*
O=C(CCCN1C(=O)/C(=C/c2ccccc2Cl)SC1=S)NNC(=O)c1cccnc1 | 9.0 | -26.0 | 0.0 | -26.8 | -0.8 | -28.7 | . | .
COc1cccc(NC(=O)CN(C)C(=O)c2cc(-c3ccco3)nc3ccccc23)c1 | 35.1 | -24.2 | 1.5 | -16.1 | 13.3 | 48.4 | . | .
Cc1ccc(S(=O)(=O)Cc2ccc(C(=O)N3CCN(c4cccc(C)c4C)CC3)o2)cc1 | 8.3 | -32.5 | 7.0 | -1.3 | -1.6 | -6.0 | . | .
Cc1cccnc1NC(=O)c1ccc([N+](=O)[O-])o1 | 116.2* | 0.3 | -1.0 | 2.3 | 7.5 | 17.6 | 35.8 | 57.5*
CCOC(=O)c1sc(N)c(C(=O)OC)c1C | 16.9 | 0.3 | -0.8 | -8.5 | 1.3 | -14.7 | . | .
O=C(Oc1ccc(Br)cc1C(=S)N1CCCCC1)c1cc([N+](=O)[O-])cc([N+](=O)[O-])c1 | 130.2* | -18.5 | 2.2 | -6.2 | . | . | 73.3* | 69.7*
CN(C)c1ccc(N=Nc2nc3ccccc3n2C)cc1 | 105.9* | 15.1 | 3.6 | -9.4 | -1.8 | -20.8 | 107.0* | 29.1*
CCCc1cc(=O)oc2c(CN3CCCC3)c(O)ccc12 | 94.4* | -23.7 | -1.1 | -14.1 | -0.8 | 10.0 | 14.5 | 1.4
COc1ccc(N2CCN(CCNC(=O)CCS(=O)(=O)c3cccc4nsnc34)CC2)cc1 | 85.0* | -16.9 | 0.1 | -6.2 | . | . | 43.2 | 75.7*
Cc1nc(S/C(C(=O)O)=C2/C(=O)Nc3ccccc32)n[nH]1 | 78.0* | -6.5 | 0.7 | -2.4 | 4.2 | -9.2 | 42.0 | 46.1*
SMILES | OX1R antag-1 | OX1R antag-2 | NTR1 agonist | CHO parental Ca | TAAR1 agonist | TAAR1 antag | OX1R HTRF conf | CHO-K1 HTRF cnt
O=C(CN1C(=O)c2ccc([N+](=O)[O-])cc2C1=O)NCc1ccco1 | 88.0* | -11.1 | -1.3 | -1.3 | 0.4 | 8.9 | 46.3 | 53.4*
CC(=O)c1ccc(Nc2ccc([N+](=O)[O-])c3nonc23)cc1 | 77.9* | 0.5 | 0.5 | 19.7 | 9.5 | -2.4 | 41.4 | 38.6*
CCOC(=O)c1nn(-c2ccccc2)c(=O)c2c(N)scc12 | 107.5* | -21.5 | -3.1 | -12.7 | 0.5 | 7.4 | 31.3 | 17.3*
Cn1nc(C(C)(C)C)cc1C(=O)NCC1CCN(C(=O)C(=O)c2cc3ccccc3o2)CC1 | . | . | . | . | 6.7 | 38.2 | . | .
COc1cc2c(=O)n(CCC(=O)NCC3CCCO3)c(=O)n(CC(=O)c3ccc(Cl)cc3)c2cc1OC (stereo not drawn) | 92.7* | -35.3 | -0.2 | -4.1 | 2.9 | -34.1 | 27.0 | 1.8
NC(=O)C1CCN(C(=O)c2ccc3c(c2)S(=O)(=O)c2ccccc2C3=O)CC1 | 88.0* | -9.5 | 0.6 | -6.0 | 1.3 | -13.1 | 59.8* | 69.9*
CCCCN(C(=O)NC(=O)Nc1ccccc1C)S(C)(=O)=O | 27.7 | -8.4 | -0.6 | -17.3 | 11.6 | -8.8 | . | .
Cc1ccccc1C(=O)NNC(=O)c1ccc(Br)cc1 | 14.3 | -9.2 | 2.5 | -3.5 | 1.8 | -9.0 | . | .
CCOC(=O)c1nn(-c2ccccc2C)c(=O)c(C#N)c1C | 126.7* | -5.9 | 0.3 | 1.5 | 5.2 | 9.1 | 65.4* | 43.0*
O=C(CSc1ccc(-c2cccs2)nn1)c1cccs1 | 111.3* | 20.5 | -0.5 | -19.8 | 2.0 | 6.0 | 95.3* | 6.3
O=C(CN1C(=O)c2ccccc2C1=O)NC1CCCCCC1 | 20.3 | -17.0 | -0.5 | -8.9 | 1.4 | 7.8 | . | .
NC(=O)[C@@H]1CCCCNc2c(F)cc([N+](=O)[O-])cc2C(=O)N[C@@H](CC(=O)O)C(=O)N[C@@H](CCC(=O)O)C(=O)N1 | 109.6* | -14.1 | -6.9 | 10.6 | . | . | 33.8 | 33.4*
COc1ccc2nc3oc(C(=O)N4CCC(C(N)=O)CC4)cc3cc2c1 | 154.2* | -4.7 | 0.4 | -6.0 | 4.7 | 14.2 | 27.7 | 37.5*
COc1ccc(S(=O)(=O)N2CCC(C(=O)NC(c3nc4ccccc4[nH]3)C(C)C)CC2)cc1 (stereo not drawn) | -3.9 | -13.6 | 2.9 | -17.0 | 3.8 | -49.8 | . | .
O=C(CC[C@H]1O[C@@H](n2ccc(=O)[nH]c2=O)[C@H](O)[C@@H]1O)N[C@H](Cc1ccccc1)C(=O)NCCCc1ccccc1 | . | . | . | . | 2.2 | 0.8 | . | .
NS(=O)(=O)c1ccc(Nc2ccc([N+](=O)[O-])c3nonc23)cc1 | 132.1* | -1.9 | 1.1 | 4.3 | 2.3 | -13.1 | 49.9 | 62.7*
Nc1nc(/C=C/c2ccc(F)cc2)nc(-c2ccccc2O)n1 | 32.4 | -19.4 | 20.9 | -20.4 | -1.4 | 26.8 | . | .

From PubChem BioAssay
